F508del corr: correctors of CFTR F508del function in bronchial epithelial cells | activity (quench increase), % at 7.58 µM | actives 0.36% (n = 350,000) | CFBE cells, YFP halide quenching; stimulated with forskolin plus potentiator P3; % fluorescence drop versus neutral controls;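 active = mean added fluorescence quench of at least 8% versus neutral control, with both replicates also reaching 8%; inconclusive = only one of the mean or replicate conditions met; inactive = mean below 8% and not both replicates reaching 8%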;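 also: cells transiently co-express mutant CFTR-F508del with the halide-sensitive YFP; corrector assay measuring rescue of mutant channel to the surface after 24 h compound exposure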
miR122 inh: inhibitors of miR-122 in Huh7 cells; Huh7 miR-122 Renilla luciferase sensor, 48 h; neutral wells = 0, positive control = 100; actives 0.3% (n = 340,000); activation (reporter increase), % at 12.5 µM;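 active = mean replicate activation score at least 90 and every replicate individually at or above 90; inconclusive = only one of the two criteria met; inactive = neither criterion met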;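 also: higher luciferase means less miR-122 activity so hits act as miR-122 inhibitors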
Ecoli rRNA inh: inhibits bacterial ribosomal RNA function over humanized ribosomes | E. coli WT GFP vs humanized-ribosome RFP mutants, fluorescence, 24 h; hits give low values; DMSO median 0, no signal -100 | GFP signal change (wild-type ribosome), % (no concentration beside the values) | actives 1.6% (n = 350,000) | AID 720706;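 active = significant combined selectivity score with lowered wild-type GFP, culture density cut under 30%, mutant RFP and density less affected; inactive = any of these conditions unmet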
Env fusion inh: blocks HIV Env-driven cell-cell fusion; HeLa-JRFL Env/CEM21 cell fusion, luciferase; actives 1.1% (n = 360,000); AID 651610; inhibition, % at 12.3 µM;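 active = mean replicate inhibition score of at least 50 and every replicate individually at or above 50; inconclusive = only one of the two criteria met; inactive = mean below 50 and not all replicates reaching 50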;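 also: 0% = plate neutral controls and 100% = maraviroc near 300 nM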
INS-1E GSIS act: GLuc luminescence reporter in INS-1E cells, primary screen for activators of glucose-dependent secretion of insulin. INS-1E GLuc reporter insulin secretion, 2-3 h. activation, % at 16.6 µM. actives 0.61% (n = 370,000);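 active = lowest replicate activation of at least 40%, so every replicate reaches that level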;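 also: 0% = median of neutral control wells and 100% = median of IBMX positive control wells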
Cneo AK release: Cryptococcus neoformans lysis via adenylate kinase release. lysis activity, % at 15 µM. C. neoformans lysis, adenylate kinase release luminescence, 4 h; normalised: neutral wells 0, clomiphene wells 100. actives 0.2% (n = 360,000);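 active = mean lysis activity across replicates of at least 80%, whatever share of replicates individually reach that level; inactive = mean lysis activity below 80%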
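Test system: log-phase Cryptococcus neoformans yeast cells; Quantity: yeast cell density of 5 × 10^6 cells/mL; Buffer or medium: YPD; Doses: single compound concentration per well; Timing: 4 h at 37 °C static, read 1 h later; Measured by: AK luminescence; Read-out basis: lysis from increased AK signal; Control set: Clomiphene as positive control.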
* marks the source's active call; other numbers are inactive results; i = inactive; ? = inconclusive; · = no result given; [ ] = dose if it differs, or a comment. In the library only some 3.1% were active in any assay of this set; here they are far more common.

SMILES | F508del corr | miR122 inh | Ecoli rRNA inh | Env fusion inh | INS-1E GSIS act | Cneo AK release
COc1ccc(CCN(C)C(=O)COc2cccc(-n3cnnn3)c2)cc1OC | 3 | · | 2 | -17 | 83* | 2
CC(C)NC(=O)Nc1ccc2c(c1)CC(=O)N([C@H](C)CO)C[C@@H](C)[C@H](CN(C)Cc1ccc3c(c1)OCO3)O2 | 1 | 33[16.7 µM] | -3 | -21[16.7 µM] | 26 | 100*
CNC[C@@H]1OCCCC[C@@H](C)Oc2ccc(NS(=O)(=O)c3ccccc3)cc2C(=O)N([C@@H](C)CO)C[C@@H]1C | -2 | -4[16.7 µM] | 2 | 18[16.7 µM] | 26 | 2
CN(C)C(=O)C[C@H]1C=C[C@@H](NC(=O)C2CC2)[C@@H](CO)O1 | 0 | · | 2 | -1[16.7 µM] | 5 | -3
CC(C)Cn1c(=O)n(C)c(=O)c2[nH]cnc21 | -2 | 2 | · | -286 | 73* | -1
CCC(=O)Nc1ccc2c(c1)OC[C@H](C)N(CC1CC1)C[C@H](C)[C@H](OC)CN(C)C2=O | -1 | · | 0 | · | 19 | 5
COc1ccc(S(=O)(=O)Nc2ccc3c(c2)C(=O)N([C@@H](C)CO)C[C@@H](C)[C@@H](CN(C)Cc2ccc(C(F)(F)F)cc2)O3)cc1 | 7 | -13[16.7 µM] | -1 | · | -22 | 0
COc1ccc(/C=C2\CCc3ccccc3C2=O)cc1CN1CCOCC1 | -1 | -3 | -30* | 29 | -11 | -2
CC1=C(C(=O)NC(C)C)C2(CCC(C)CC2)OC1=O (stereo not given) | 4 | · | 6 | 61* | · | 5
CC1(C(=O)Nc2ccc3c(c2)OCO3)CCN1Cc1csc2ccccc12 (stereo not given) | 0 | -1 | -13 | 63* | · | 0
COc1ccc(C(=O)Nc2ccc(-c3ccc(C)o3)cc2)cc1S(=O)(=O)N1CCOCC1 | · | -15 | · | 63* | · | 3
Nc1ccccc1O | · | 3 | · | · | · | -1
Cc1cc(C)nc(/N=C(/NC(=O)c2ccccc2)Nc2ccccc2)n1 | · | -7 | · | -31 | · | -1
Nc1ccc2ccccc2c1N=Nc1ccccc1 | 0 | 0 | -31* | 27 | · | 1
O=C(O)c1ccc(N/N=C/c2cn(Cc3ccccc3F)c3ccccc23)cc1 | -6 | 23 | -35* | -98 | -2 | 1
COc1ccc(-n2cnc3scc(-c4ccc(OC)c(OC)c4)c3c2=O)cc1 | -1 | -10 | 8 | -20 | -4 | -1
CCn1c(SCC(=O)N2CCN(c3ccccc3)CC2)nnc1-c1c[nH]c2ccccc12 | 2 | -4 | -6 | 65* | -6 | 0
[O-]/C(=C(\C(=S)Nc1ccc(SC(F)F)cc1)[n+]1cccc(CO)c1)c1ccc(Cl)s1 | 1 | · | -31* | 5 | -2 | ·
O=C(CN1C(=O)c2ccccc2S1(=O)=O)c1ccc(Cl)cc1Cl | -1 | 3 | -2 | 62* | 7 | -9
Cc1cc(O)c(-c2cc(C(=O)NCCc3ccc(S(N)(=O)=O)cc3)[nH]n2)cc1C | 5 | 5 | -35* | -4 | 6 | -2
COc1ccc(/C=N/NC(=O)c2ccoc2C)cc1COc1c(C)cccc1C | · | 12 | · | 76* | · | 0
CN1/C(=C/C=C/c2n(C)c3cc([N+](=O)[O-])c([N+](=O)[O-])cc3[n+]2C)C(C)(C)c2ccccc21 | 1 | -38 | -59* | 15 | -65 | -2
S=c1[nH]nc2nnc3ccccc3n12 | -1 | · | -32* | 12 | -40 | 2
O=C(N/N=C/c1cccnc1)c1ccccc1NS(=O)(=O)c1cccs1 | 1 | -2 | -30* | -1 | -6 | 2
CN(C)CCN(C(=O)c1ccc2c(c1)CCCC2)c1nc2c(F)cccc2s1 | 2 | -6 | -18* | 10 | -22 | -2
SMILES | F508del corr | miR122 inh | Ecoli rRNA inh | Env fusion inh | INS-1E GSIS act | Cneo AK release
COc1ccc(NS(=O)(=O)c2cccc(Cl)c2)cc1S(=O)(=O)N1CCCCC1 | 1 | 438* | 20 | · | -8 | 0
O=[N+]([O-])c1ccccc1CCc1ccccc1[N+](=O)[O-] | 0 | · | 3 | · | 9 | 0
C[C@H]1CC=CC[C@H](c2ccc3c(c2)OCO3)NC(=O)[C@H](Cc2ccccc2)N(C)C(=O)c2ccccc2O1 (mixture of isomers) | · | · | -4 | · | -13 | ·
N#C/C(=N\Nc1cccc(F)c1)C(=O)C1CC1 | -2 | · | -25* | -6 | -11 | ·
C[C@H]1CCCCO[C@H](CN(C)C(=O)c2ccncc2)[C@@H](C)CN([C@@H](C)CO)C(=O)c2cc(NC(=O)Cc3ccccc3)ccc2O1 | 2 | 50[16.7 µM] | -1 | -13[16.7 µM] | -6 | 113*
COc1ccccc1NC(=O)N[C@@H]1CC[C@@H](CCNC(=O)Cc2ccccn2)O[C@@H]1CO | 0 | · | 3 | 8[16.7 µM] | 19 | 2
O=C(C[C@@H]1C=C[C@@H](NC(=O)NC2CCCCC2)[C@H](CO)O1)NCc1ccccc1 | 0 | -8[16.7 µM] | -5 | -3[16.7 µM] | -5 | -3
O=C(NCCc1c[nH]c2ccccc12)/C(=C/c1cccnc1)NC(=O)c1ccccc1 | -6 | · | -1 | -13 | 8 | ·
CCC(=O)N1C[C@H](C)[C@@H](OC)CN(C)C(=O)c2ccc(NC(=O)NC(C)C)cc2OC[C@H]1C | 1 | 15[16.7 µM] | -1 | -47[16.7 µM] | 3 | 0
Cc1ccc(C(=O)NCc2ccco2)cc1S(=O)(=O)Nc1cccc(C)c1C | · | 244* | · | -27 | -3 | 3
CCc1nc2ccc(C(=O)NCCOc3ccc(OC)cc3)cn2c1N(CC)Cc1cccc(Br)c1 | 2 | -1 | -44 | 28 | -18 | -2
Cc1ccc(C(=O)OCC(=O)NCc2ccco2)cc1 | · | 2 | · | -46 | · | 0
C[C@H]1CN([C@@H](C)CO)C(=O)c2c(c3ccccc3n2C)-c2ccccc2CO[C@H]1CN(C)C(=O)C1CC1 | -1 | · | -2 | 61*[16.7 µM] | 4 | -1
CCOc1ccc(N2C(=O)CC(Sc3nc(O)c(CC)c(=O)[nH]3)C2=O)cc1 (stereo not given) | -1 | 1 | -39* | 6 | -2 | 0
CN1CCCC1CCNC1C2CC3CC(C2)CC1C3 (stereo not given) | · | 5 | · | · | 46* | -4
C[C@@H]1CN([C@H](C)CO)C(=O)c2cccc(NC(=O)c3ccncc3)c2O[C@H]1CN(C)C(=O)Nc1ccccc1 | 0 | 20[16.7 µM] | 3 | · | 2 | 104*
COCCn1c(=O)[nH]c2cc(C(=O)Nc3cc(OC)c(OC)c(OC)c3)ccc2c1=O | 2 | · | 4 | -9 | 47* | 1
C[C@H](CO)N1C[C@H](C)[C@H](CN(C)C(=O)Nc2ccccc2)Oc2ccc(NS(C)(=O)=O)cc2C1=O | 0 | -4[16.7 µM] | 3 | · | 6 | 3
CO[C@@H]1CN(C)C(=O)c2cc(NC(=O)Nc3cccc(F)c3)ccc2OC[C@@H](C)NC[C@@H]1C | 2 | 4[16.7 µM] | -1 | · | 3 | 5
Cc1ccc(C(C)(c2ccc(N)cc2)c2ccc(N)cc2)cc1 | 1 | -3 | -39* | 8 | 9 | 4

High-throughput results from PubChem BioAssay.
